Measurements from ChEMBL document CHEMBL1125085, “Synthesis and anticonvulsant activity of some new 2-substituted 3-aryl-4(3H)-quinazolinones” (J Med Chem, 1990).

Legend:
[1] = species: Mus musculus; assay: Time taken to reach peak toxicity was reported.; assay type: organism-based; conditions: in vivo
[2] = test system: Mus musculus; assay: MES test was performed after Injecting intraperitoneally at the time of peak anticonvulsant effect in phase II test; assay type: functional; conditions: ip
Method in brief: (§1)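 Phase II testing in male Carworth Farms no. 1 mice, ip dosing in 30% PEG 400 (0.01 mL/g). Groups of 8–16 mice received a range of doses, giving at least three points in 10–90% protection. ED50 with 95% confidence interval was fitted by probit analysis at the time of peak effect. scMet used pentylenetetrazol 85 mg/kg sc.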

[3] = species: Mus musculus; assay: Median toxic dose was measured at time of peak neurologic deficit.; assay type: functional
Method in brief: (§2)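 Mice dosed ip in 30% PEG 400. Minimal neurotoxicity was scored by rotorod at the time of peak neurologic deficit. Groups of 8–16 mice were used, with at least three points in the 10–90% range, and TD50 with 95% confidence interval was derived by probit analysis.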

[4] = Protective index is the ratio of TD50 and ED50 values obtained in the maximal electroshock seizure (MES) test.; assay type: functional
Method in brief: (§3)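 Protective index = TD50/ED50. Both values are medians from groups of 8–16 animals per dose, with at least three points in the 10–90% effect range, fitted by probit analysis. Each was taken at its own time of peak effect: seizure protection for ED50, neurologic deficit for TD50.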

[5] = species: Mus musculus; assay: Time taken to reach peak activity was reported.; assay type: functional
[6] = test system: Mus musculus; assay: Subcutaneous metrazole (scMet) test was conducted after Injecting intraperitoneally at the time of peak anticonvulsant in phase II test; assay type: functional; method in brief: as §1
[7] = Protective index is the ratio of TD50 and ED50 values obtained in the subcutaneous metrazole (scMet) test.; assay type: functional; method in brief: as §3
[8] = test system: Mus musculus; assay: (§4) Subcutaneous metrazole (scMet) test was conducted and median effective dose was determined at the time of peak anticonvulsant and sedative effect; assay type: functional; conditions: sc
Method in brief: (§5)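 Pentylenetetrazol (85 mg/kg in mice, 70 mg/kg in rats) was given subcutaneously in the posterior midline as a 0.5% solution. Compounds were in 30% PEG 400, dosed ip in male Carworth Farms no. 1 mice, or orally in mice and Sprague-Dawley rats. ED50 was read at time of peak effect, using groups of 8–16 animals and ≥3 doses giving 10–90% protection. Probit analysis gave 95% confidence intervals.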

[9] = species: Mus musculus; assay: Anticonvulsant activity was determined by injecting perorally in mice. Maximal electroshock seizure test was performed; assay type: functional
Method in brief: (§6)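 Oral dosing in mice, test solutions in 30% polyethylene glycol 400, 0.01 mL/g body weight. Groups of 8–16 mice received a range of doses until at least three points fell within 10–90% seizure protection.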

[10] = species: Rattus norvegicus; assay: Anticonvulsant activity was determined by injecting perorally in rats. Time taken to reach peak activity was reported; assay type: functional
Method in brief: (§7)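 Time of peak effect, in hours, was found separately for anticonvulsant activity and for neurotoxicity. ED50 and TD50 were then determined at those times.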

[11] = species: Mus musculus; assay: Anticonvulsant activity was determined by injecting perorally in mice.(scMet) test was conducted; assay type: functional; method in brief: as §6
[12] = Neurotoxicity was determined by injecting perorally in rats; assay type: toxicity, organism-based; conditions: rat, in vivo, po
Method in brief: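 Rats dosed orally in 30% PEG 400. Neurotoxicity was assessed by positional sense and gait-and-stance tests at the time of peak deficit. TD50 with 95% confidence interval was derived by probit analysis from at least three dose points in the 10–90% range.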

[13] = Anticonvulsant activity was determined by injecting perorally in rats. Protective index is the ratio of TD50 and ED50 values obtained in the subcutaneous metrazole (scMet) test; assay type: functional; method in brief: as §3
[14] = Protective index is the ratio of TD50 and ED50 values obtained in the maximal electroshock seizure (MES) test in phase II test; assay type: functional; method in brief: as §3
[15] = Median toxic dose was measured at time of peak neurologic deficit in phase II test; assay type: organism-based; conditions: mouse, in vivo; method in brief: as §2
[16] = Time taken to reach peak toxicity was reported in phase II test
Method in brief: (§8)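 Male Carworth Farms no. 1 mice dosed ip in 30% polyethylene glycol 400 (0.01 mL/g). Seizure protection was tested by MES and by sc pentylenetetrazol (85 mg/kg, 0.5% solution, posterior midline); neurotoxicity was tested on the rotorod. Time of peak effect is given in hours. ED50 and TD50 were determined at that time in groups of 8–16 mice.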

[17] = Protective index is the ratio of TD50 and ED50 values obtained in the subcutaneous metrazole (scMet) test in phase II test; assay type: functional; method in brief: as §3
[18] = Anticonvulsant activity was determined by injecting perorally in mice. Protective index is the ratio of TD50 and ED50 values obtained in the subcutaneous metrazole (scMet) test; assay type: functional; method in brief: as §3
[19] = Anticonvulsant activity was determined by injecting perorally in mice. Protective index is the ratio of TD50 and ED50 values obtained in the maximal electroshock seizure (MES) test.; assay type: functional; method in brief: as §3
[20] = species: Rattus norvegicus; assay: Anticonvulsant activity was determined by injecting perorally in rats. (scMet) test was conducted; assay type: functional
[21] = species: Mus musculus; assay: Anticonvulsant activity was determined by injecting perorally in mice. Time taken to reach peak activity was reported; assay type: functional; method in brief: as §7
[22] = Time taken to reach peak activity was reported in phase II test; assay type: functional; method in brief: as §8
[23] = species: Mus musculus; assay: Anticonvulsant activity was determined by injecting perorally in mice. Time taken to reach peak toxicity was reported; assay type: organism-based; conditions: in vivo, po; method in brief: as §7
[24] = Neurotoxicity was determined by injecting perorally in mice. Median toxic dose was measured; assay type: toxicity, organism-based; conditions: mouse, in vivo, po
Method in brief: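 Mice dosed orally in 30% PEG 400. Neurotoxicity was scored by rotorod at the time of peak neurologic deficit. Groups of 8–16 mice were used, with at least three points in the 10–90% range, and TD50 with 95% confidence interval was derived by probit analysis.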

[25] = Anticonvulsant activity was determined by injecting perorally in rats. Protective index is the ratio of TD50 and ED50 values obtained in the maximal electroshock seizure (MES) test.; assay type: functional; method in brief: as §3
[26] = Dose Injected intraperitoneally that causes death 50% of the mice within 24 hr was reported as lethal dose 50. No deaths among eight test animals at 4000 mg/kg after 24 hr in phase III test; assay type: organism-based; set-up: dose 4000 mg/kg, route intraperitoneal; conditions: mouse, in vivo, ip
[27] = species: Rattus norvegicus; assay: Anticonvulsant activity was determined by injecting perorally in rats. Time taken to reach peak toxicity was reported; assay type: organism-based; conditions: in vivo, po; method in brief: as §7
[28] = species: Rattus norvegicus; assay: Anticonvulsant activity was determined by injecting perorally in rats. MES test was performed; assay type: functional
[29] = test system: Mus musculus; assay: Anticonvulsant activity was determined in maximal electroshock seizure test 0.5 h after administration of 300 mg/kg in (mice/rat); no activity or toxicity up to 300 mg/kg; assay type: functional, organism-based
[30] = test system: Mus musculus; assay: Rotarod test was used to evaluate neurotoxicity in mice. Values are reported after 0.5 h, at 300 mg/kg; no activity or toxicity up to 300 mg/kg; assay type: organism-based; conditions: in vivo
[31] = test system: Mus musculus; assay: Anticonvulsant activity was determined in Subcutaneous metrazole (scMet) test 0.5 h after administration of 300 mg/kg in (mice/rat); no activity or toxicity up to 300 mg/kg; assay type: functional, organism-based
[32] = test system: Mus musculus; assay: Anticonvulsant activity was determined in maximal electroshock seizure test 4.0 h after administration of 300 mg/kg in (mice/rat); no activity or toxicity up to 300 mg/kg; assay type: functional, organism-based
[33] = test system: Mus musculus; assay: Subcutaneous metrazole (scMet) test was done, 4.0 hr after administration; no activity or toxicity up to 300 mg/kg; assay type: functional, organism-based; set-up: dose 300 mg/kg
[34] = test system: Mus musculus; assay: Rotarod test was used to evaluate neurotoxicity in mice. Toxicity values are reported after 0.5 h. toxicity at 300 mg/kg; - denotes no activity observed at 300 mg/kg toxic; assay type: organism-based; conditions: in vivo
[35] = test system: Mus musculus; assay: Rotarod test was used to evaluate neurotoxicity in mice. Toxicity values are reported after 0.5 h.,toxicity at 300 mg/kg; Toxic; assay type: organism-based; set-up: dose 300 mg/kg; conditions: in vivo
[36] = test system: Mus musculus; assay: as §4; assay type: ADME, organism-based; conditions: in vivo; method in brief: as §5
[37] = Median toxic dose was measured at time of peak neurologic deficit; method in brief: as §2

SMILES: O=C(Cc1nc2ccccc2c(=O)n1-c1ccccc1F)c1ccncc1
- TPE [1]: 1 h
- ED50 [2]: 196 mg/kg
- TD50 [3]: 832 mg/kg
- PI [4]: 4.2
- TPE [5]: 2 h
- ED50 [6]: 50 mg/kg
- PI [7]: 16.6

SMILES: CCC1(c2ccccc2)NC(=O)N(C)C1=O (centres undefined) [MEPHENYTOIN]
- ED50 [8]: 30.5 mg/kg

SMILES: Cc1ccccc1-n1c(CC(=O)c2ccncc2)nc2ccccc2c1=O
- ED50 [9]: 27.1 mg/kg
- TPE [10]: 4 h
- ED50 [11]: 15 mg/kg
- TD50 [12]: 2.89 mg/kg
- PI [13]: 1.1
- PI [14]: 3.8
- TD50 [15]: 561 mg/kg
- ED50 [2]: 148 mg/kg
- TPE [16]: 2 h
- PI [17]: 5.6
- PI [18]: 4.5
- PI [19]: 2.5
- ED50 [20]: 2.57 mg/kg
- ED50 [6]: 100 mg/kg
- TPE [21]: 2 h
- TPE [22]: 2 h
- TPE [23]: 0.5 h
- TD50 [24]: 67.6 mg/kg
- PI [25]: 1.7
- LD50 at 24 h [26]: > 4000 mg/kg
- TPE [27]: 4 h
- ED50 [28]: 1.73 mg/kg

SMILES: Cc1ccc(-n2c(CC(=O)c3cccnc3)nc3ccccc3c2=O)cc1
- Activity [29]: No activity or toxicity up to 300 mg/kg
- Activity [30]: No activity or toxicity up to 300 mg/kg
- Activity [31]: No activity or toxicity up to 300 mg/kg
- Activity [32]: No activity or toxicity up to 300 mg/kg
- Activity [33]: No activity or toxicity up to 300 mg/kg

SMILES: O=C(Cc1nc2ccccc2c(=O)n1-c1ccccc1Cl)c1cccnc1
- Activity [34]: Toxic

SMILES: O=C(Cc1nc2ccccc2c(=O)n1-c1ccc(Br)cc1)c1ccncc1
- Activity [35]: Toxic

SMILES: Cc1ccccc1-n1c(C)nc2ccccc2c1=O [METHAQUALONE]
- ED50 [36]: 33.5 mg/kg
- TD50 [37]: 55 mg/kg
